Measured values of several laboratories.
Lines come from different studies, so protocols differ.
Target: Serine/threonine-protein kinase DCLK1 (DCLK1, Homo sapiens, UniProt O15075)
Technique: competition with immobilised ligand
Residues used in one study (O15075 1-740): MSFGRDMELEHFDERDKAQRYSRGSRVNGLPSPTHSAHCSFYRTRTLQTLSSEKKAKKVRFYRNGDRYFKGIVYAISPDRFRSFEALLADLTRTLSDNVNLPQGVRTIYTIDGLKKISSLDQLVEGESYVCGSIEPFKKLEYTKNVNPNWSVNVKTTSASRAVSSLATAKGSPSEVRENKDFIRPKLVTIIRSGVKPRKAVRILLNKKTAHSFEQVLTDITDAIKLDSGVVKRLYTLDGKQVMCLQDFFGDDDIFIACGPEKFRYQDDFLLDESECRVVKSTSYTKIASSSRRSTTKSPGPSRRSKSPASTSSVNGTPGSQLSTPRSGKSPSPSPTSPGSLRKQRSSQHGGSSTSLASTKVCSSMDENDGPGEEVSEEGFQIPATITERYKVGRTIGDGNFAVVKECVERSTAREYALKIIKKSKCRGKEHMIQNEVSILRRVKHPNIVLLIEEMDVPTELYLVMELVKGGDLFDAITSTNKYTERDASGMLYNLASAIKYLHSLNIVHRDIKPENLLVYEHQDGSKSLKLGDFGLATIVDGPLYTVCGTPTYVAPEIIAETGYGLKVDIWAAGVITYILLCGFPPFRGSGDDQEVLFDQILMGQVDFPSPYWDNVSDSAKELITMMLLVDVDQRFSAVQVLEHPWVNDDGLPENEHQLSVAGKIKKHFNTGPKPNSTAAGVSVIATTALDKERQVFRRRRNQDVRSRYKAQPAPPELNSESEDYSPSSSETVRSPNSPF

Compound	observed	tested at	remaining binding [%]
O=C(c1ccc(Nc2nccc(-c3cc4ccccc4s3)n2)cc1)N1CCC(N2CCCC2)CC1	binding	1 µM	86
Cc1cc(-c2cc(C(F)(F)F)ccc2O[C@H]2C[C@@]2(CNS(=O)(=O)c2ccc([N+](=O)[O-])cc2)c2ccc(F)cc2F)[nH]n1	cell-free assay	0.3 µM	32
COc1ccnn2ncc(-c3ccnc(N(C)C)n3)c12	binding	1 µM	80
FC(F)(F)Oc1cccc(-c2cnc3ccc(-c4ccncc4)nn23)c1	cell-free assay	5 µM	69
O=C(c1ccc(Nc2ncc(Cl)c(-c3cc4ccccc4s3)n2)cc1)N1CCC(N2CCCC2)CC1	binding	1 µM	100
CCC(=N\O)/C(C)=C/c1ccc(F)cc1	cell-free assay	1 µM	93
CNC(=O)[C@@H]1CC[C@@H](n2c(-c3ccc4cnccc4c3)nc3ccc(C(=O)NCc4cccc(C(N)=O)c4)cc32)C1	binding	1 µM	85
CC1CCCN1c1nccc(-c2cnn3ncccc23)n1 (centres unmarked)	binding	1 µM	87
CC1=C(C#N)C(c2ccc3c(c2)c(NC(=O)c2ccccc2C)nn3C)C(C#N)=C(C)N1	cell-free assay	1 µM	79
Cc1cnn2ncc(-c3ccnc(N(C)C)n3)c2c1	binding	1 µM	91
CN([C@@H]1CCc2c(CC(=O)O)c3cc(S(C)(=O)=O)ccc3n2C1)S(=O)(=O)c1ccc(F)cc1	cell-free assay	1 µM	79
COc1cnc(Nc2cccc(S(N)(=O)=O)c2)nc1N1CCN(c2ccccc2)CC1	binding	1 µM	92
CN(C)c1nccc(-c2cnc3ncccn23)n1	binding	1 µM	61
CCN1CCN(Cc2ccc(C(=O)Nc3ccc(C)c(Oc4ccc5c(c4)CC(=O)N5)c3)cc2C(F)(F)F)CC1	binding	1 µM	88
O=C(NCCCN1CCOCC1)c1ccc(Nc2nccc(-c3cc4ccccc4s3)n2)cc1	binding	1 µM	88
Cn1nc(C(=O)NCc2ccc(C(=O)O)cc2)cc1-c1ccc2[nH]ccc2c1	cell-free assay	0.1 µM	88
CC(C)(C)c1ccc(-c2nc(CBr)nn2-c2cccc(O)c2)cc1	cell-free assay	10 µM	100
c1cncc(-c2cccc(Nc3nccc(NC4CCCCC4)n3)c2)c1	binding	10 µM	92
COc1ccc2cc(OCC3(C(=O)O)CN(C(=O)c4ccc(F)cc4)C3)ccc2c1	cell-free assay	1 µM	100
C[C@@H]1CN(c2ccc3ncc(-c4ccc5[nH]nc(C6CC6)c5c4)n3n2)C[C@H](C)O1	binding	50 nM	84
N[C@@H]1CCN(c2nccc(-c3cnn4ncccc34)n2)C1	binding	1 µM	70
CC(C)CC(=O)N1CCc2nc(-c3ccc(Br)cc3)nc(N(C)Cc3ccccc3)c2C1	cell-free assay	0.1 µM	100
C[C@H]1CCN(c2nccc(-c3cnn4ncccc34)n2)C1	binding	1 µM	85
COc1cc(C(=O)N2CCC(N3CCN(C)CC3)CC2)ccc1Nc1ncc2c(n1)N(C)c1ccccc1C(=O)N2C	binding	10 µM	4.2
O=C(Nc1c[nH]nc1C(=O)NC1CCNCC1)c1cc(F)cc(F)c1	binding	1 µM	79
Cc1nccc(COC(=O)N2C[C@@H]3[C@@H](CNC(=O)c4ccc5[nH]nnc5c4)[C@@H]3C2)n1	cell-free assay	1 µM	90
